According to the EternaBench riboswitch data:

Tested on: MS2 coat protein
Assay: apparent Kd, MS2 coat protein; higher = weaker binding; RNA-MaP array; FMN 200 µM where present
Procedure, shortened: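 In 100 mM Tris-HCl pH 7.5, 80 mM KCl, 4 mM MgCl2, BSA, DTT, yeast tRNA and Tween-20, SNAP-549-labelled MS2 coat protein was titrated from 0.7 or 1.5 nM, doubling to 3 µM, over designs transcribed by stalled E. coli RNA polymerase on Illumina sequencing-chip clusters. This was done first without ligand, then with ligand held constant. After green signal was normalised to red-channel RNA signal and control-cluster median Fmax, the apparent Kd was taken as the median of filtered per-cluster binding-curve fits.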

[1] = designed as: OFF switch for flavin mononucleotide, no ligand
[2] = ligand present: flavin mononucleotide, designed as: OFF switch for flavin mononucleotide
[3] = designed as: ON switch for flavin mononucleotide, no ligand
[4] = ligand present: flavin mononucleotide, designed as: ON switch for flavin mononucleotide

UAGAAGUCAGGAUAUCCAGCUCGUCACUUGCGUGAUGAGUUGGAGAAGGGACAUGAGGAUCACCCAUGUAAAGC
apparent Kd [1]: 53.7 nM | apparent Kd [2]: 46.5 nM

GAACUCGUGAAGGAUAUCCGUACCAAAGCGGCAGGAGAAGGUCACACAUGAGGAUCACCCAUGUGGUACCUCGU
apparent Kd [1]: 30 nM | apparent Kd [2]: 130 nM

CAGCGCUGUUGAGAGGAUAUGCGGUGAUGGACAUGAGGAUCACCCAUGUUAGCGACAGCAUUACGGCAGAAGGCUUCACAGCUGC
apparent Kd [3]: 51.1 nM | apparent Kd [4]: 14.6 nM

GUAGCUAUCGGAGGAUAUUCAUACCGGAAACGGACAUGAGGAUCACCCAUGUGCGGAAACGCUUGGGAGAAGGCCGAUAGCUAC
apparent Kd [3]: 247 nM | apparent Kd [4]: 19.4 nM

GGUAAACAUGAGGAUCACCCAUGUAAUAAUAUGGGAGGAUAUGGGAAUUAAUUAAUUAAACCAGAAGGCCUAAUUG
apparent Kd [3]: 216 nM | apparent Kd [4]: 25.6 nM

AAUGCCAACGAAGGAUAUACAAACAUGAGGAUCACCCAUGUGUCUUUCGUGUAACUGGAAUUCGGGUAGAAGGUCGUUGACAUA
apparent Kd [1]: 24.2 nM | apparent Kd [2]: 23.2 nM

AGAUAUAACUCAGGAUAUCAGCAUGGGUAGAUUACAUGAGGAUCACCCAUGUGCAUGUCCCGGCAUGAGAAGGGAGUAACGCAA
apparent Kd [3]: 81.8 nM | apparent Kd [4]: 27.4 nM

GGCGGUCCUUAAUGCACCUGCACAUGAGGAUCACCCAUGUACAGAAGGGCCAGCACCGAAGUAUGGCAGGAUAUGUCGCACGAG
apparent Kd [1]: 7.56 nM | apparent Kd [2]: 10.1 nM

UUUAUAAAUUAGAAGGCGAGAUGAAUUACAAUAGACAUGAGGAUCACCCAUGUGUACCCAUGUCUUGAGGAUAUAGUCAUAUAU
apparent Kd [3]: 132 nM | apparent Kd [4]: 48 nM

AGUAGACAAGGAUAUACAUGAGGAUCACCCAUGUGUGAAGGCCAGGAGGCUCCUCCCUGUAGAAGGUGUCGAGU
apparent Kd [1]: 104 nM | apparent Kd [2]: 293 nM

AAGACUAGAGGAUAUACAUGAGGAUCACCCAUGUAACUGUCAGGAGACUGACGGAGAUGUAGAAGGCUAGUCAA
apparent Kd [1]: 17 nM | apparent Kd [2]: 34.1 nM

UGCAUGCUAGGAUAUACGGGACAUUAGGGUUCGUUGUAUGGACAUGAGGAUCACCCAUGUAGAAGGAGCGUGCU
apparent Kd [1]: 27.4 nM | apparent Kd [2]: 112 nM

UGUCGGAGCAGAGGAUAUUACAUGAGGAUCACCCAUGUAUGAACUAAUAGCUGGAAACAGCAAUGUAAGAAGGCUGCUCCGACA
apparent Kd [1]: 6.27 nM | apparent Kd [2]: 17.9 nM

CUGUGAUGGAUCCAGAAUUACAACAUGAGGAUCACCCAUGUGCAGGAUAUCGGGUUGAUAGGCGCCGAGAAGGGUAUGAUCACG
apparent Kd [1]: 164 nM | apparent Kd [2]: 140 nM

GUCAGCUCGUGAGGAUAUACAACACUGCUUCCGCAGUGUAUUAAGAUCACAUGAGGAUCACCCAUGUAGAAGGCACGAGCUGAU
apparent Kd [1]: 13.7 nM | apparent Kd [2]: 222 nM

AUCAGCUCGUCAGGAUAUACGUCACUGCGUCAGCAGUGUGGUAAGAUCACAUGAGGAUCACCCAUGUAGAAGGGACGAGCUCAU
apparent Kd [1]: 13.9 nM | apparent Kd [2]: 322 nM

CACAAGAAAGUCGAACUAUGUAGGAGAAGGAGUAUAACAUGACAUGAGGAUCACCCAUGUGCCAAUUAGGAUAUUUUAUAUGGG
apparent Kd [1]: 184 nM | apparent Kd [2]: 97.7 nM

ACUUAAAUACCCAAAAGUCGGGCGGAGGAUAUGGAGCUUCCACCACAUGAGGAUCACCCAUGUCUUCAGAAGGCCGCCCUUGGA
apparent Kd [4]: 11.2 nM

GCGAGUACGAGAGGAUAUUGACAUGAGGAUCACCCAUGUAUUUGGGAGUGUUCACUGAAUUCUUACGAGAAGGCUCGUACACGC
apparent Kd [1]: 244 nM | apparent Kd [2]: 252 nM

ACAUGGUAGUAGAAGGGUAUUACUUUAGAUACAACCAUUUGUUUAGUUUAUACAGGAUAUGCUUACAUGAGGAUCACCCAUGUU
apparent Kd [2]: 8.74 nM

UUCGUGCAGCUUUGCUGUACGCGUACAUGAGGAUCACCCAUGUAGGAUAUGGUAGGCAAAGUUUACUAGAAGGAUAUAGUGAUC
apparent Kd [1]: 13.2 nM | apparent Kd [2]: 14.3 nM

GGAUGACAAAGUCAUCCAAUACGAACAUGAGGAUCACCCAUGUAGGAUAUGCUAGUCAAAGACUAGCAGAAGGACAUGUGCCUU
apparent Kd [1]: 39.2 nM | apparent Kd [2]: 238 nM

GGUGGACAUGAGGAUCACCCAUGUGAGGAUAUCGGCUGGUGCGUGGUGGCUGGCAUCUCGAGAAGGCACAUAGU
apparent Kd [1]: 94.4 nM | apparent Kd [2]: 171 nM

GUCAGCUCGUGAGGAUAUACAACACUGCUUCGACAGUGUAUUAAGAUCACAUGAGGAUCACCCAUGUAGAAGGCACGAGCUGAU
apparent Kd [1]: 13.6 nM | apparent Kd [2]: 211 nM

GGAUUACAUGAGGAUCACCCAUGUGAGGAUAUCGAUGUCCUCAAUCCCGUGCGGGACUCGAGAAGGCACUUGGA
apparent Kd [1]: 63 nM | apparent Kd [2]: 48.8 nM
